Assay results as given in ChEMBL document CHEMBL1144785, “Antiplasmodial triterpenoids from Ekebergia capensis” (J Nat Prod, 2008).
The source made the active and inactive calls. The rule behind the calls is not given here.

Columns and labels:
Plasmodium falciparum [1] = assay: Antiplasmodial activity against chloroquine-resistant Plasmodium falciparum K1; assay type: functional, organism-based
Method in brief: (§1)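 Synchronous cultures in RPMI 1640 with 10% human serum, 25 mM HEPES (pH 7.2), hypoxanthine and 2% hematocrit type O+ RBCs, under 5% CO2/5% O2/90% N2 at 37 °C. DMSO stocks were serially diluted 2-fold and added to infected RBCs at 0.5% parasitemia, then incubated 52 h. Ring forms on Giemsa smears were counted against controls. Single assay per concentration; IC50 by probit.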

Plasmodium falciparum [2] = assay: Antiplasmodial activity against chloroquine-susceptible Plasmodium falciparum FCR3; assay type: functional, organism-based; method in brief: as §1
Plasmodium berghei [3] = assay: Antimalarial activity in […] NK65 infected ICR mice (Mus musculus) as reduced parasitemia at 500 mg/kg/day peroral dose after 4 days; assay type: functional; parameters: scale not given: the % may be the effect or the level left; settings: route oral
Method in brief: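 Male ICR mice, 7 weeks old, were infected ip with 10^5 P. berghei NK65-parasitized erythrocytes from donor mice, five per group. Dosing began 2–4 h p.i., given orally by metal catheter once daily for 4 days. Compound was in DMSO diluted with distilled water (final DMSO <0.2%); controls got water. On day 4, tail-vein Giemsa smears gave parasitemia; suppression was calculated versus control.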

Plasmodium berghei [4] = assay: Antimalarial activity in Plasmodium berghei NK65 infected ICR mice (Mus musculus) as reduced parasitemia at 100 mg/kg/day peroral dose for 4 days; assay type: functional
Method in brief: (§2)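 Peters 4-day suppressive test in 7-week-old outbred SPF male ICR mice, five per group. Mice infected i.p. with 10^5 P. berghei NK65-parasitized erythrocytes taken from donor mice. Compound dissolved in DMSO and diluted with distilled water (final DMSO below 0.2%). Given orally by metal catheter once daily for 4 days, first dose 2–4 h p.i.; controls received distilled water. Day-4 Giemsa tail-blood smears scored microscopically; suppression calculated against controls.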

Plasmodium berghei [5] = assay: Antimalarial activity in Plasmodium berghei NK65 infected ICR mice (Mus musculus) as reduced parasitemia at 250 mg/kg/day peroral dose for 4 days; assay type: functional; parameters: scale not given: the % may be the effect or the level left; settings: route oral; method in brief: as §2

SMILES	IC50 (Plasmodium falciparum [1])	IC50 (Plasmodium falciparum [2])	Activity (Plasmodium berghei [3])	Activity (Plasmodium berghei [4])	Activity (Plasmodium berghei [5])	Activity (Plasmodium berghei [4]; route oral)
CC(=O)OC[C@](C)(O)[C@H](O)CC/C(C)=C/CC/C(C)=C/CC/C=C(\C)CC/C=C(\C)CC[C@@H](O)C(C)(C)O [EKEBERIN D5]	137 µM	55 µM	–	–	–	–
CC1(C)C(=O)C=C[C@]2(C)[C@H]3CC[C@@]4(C)[C@H](c5ccco5)OC(=O)[C@H]5O[C@]54[C@]3(C)C(=O)C[C@@H]12	–	6 µM	–	–	–	–
C/C(=C\CC/C=C(\C)CC[C@@H](O)[C@]1(C)CC[C@H](C(C)(C)O)O1)CC[C@@H](O)[C@]1(C)CC[C@H](C(C)(C)O)O1 [EKEBERIN D4]	–	40 µM	–	–	–	–
C/C(=C\CC/C=C(\C)CC/C=C(\C)CC[C@@H](O)[C@@](C)(O)CO)CC/C=C(\C)CC[C@@H](O)C(C)(C)O	7 µM	18 µM	52.9%	inactive	41.2%	–
CC(=O)OC[C@](C)(O)[C@@H](CC/C(C)=C/CC/C(C)=C/CC/C=C(\C)CC/C=C(\C)CC[C@@H](O)C(C)(C)O)OC(C)=O	97 µM	113 µM	–	–	–	–
C/C(=C\CC/C=C(\C)CC/C=C(\C)CC[C@@H](O)C(C)(C)O)CC/C=C(\C)CC[C@@H](O)C(C)(C)O	59 µM	55 µM	20.5%	–	26.5%	26.5%
